# Results published in ChEMBL document CHEMBL5303300, “EUbOPEN Chemogenomics Library - Multiplex” (2023).
# Several values for one entry are separate records, joined by “and”; a condition that tells them apart may be missing. Equal entries are not always repeated.
# Test system: HEK-293T
# Assay: Multiplex assay against HEK293T
# Type: toxicity, cell-based
# Conditions: human, number of replicates 2
# Method in brief: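 Imaging took place on a CQ1 microscope at 37°C and 5% CO2 once compound had been added to live cells stained at seeding with Hoechst33342, BioTracker Green Microtubule Cytoskeleton Dye, MitoTracker Red and Annexin V Alexa Fluor 680. CellPathfinder machine-learning gating classed cells as Hoechst high-intensity objects or normal cells, classed normal cells as having healthy, pyknosed or fragmented nuclei, and classed pyknosed cells as mitotic or apoptotic. Tubulin, mitochondrial-mass and membrane-permeability phenotypes are per cents of the healthy-nucleus cells.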
# [1] = 12 h, 1 µM, compound concentration 1 uM
# [2] = 12 h, 10 µM, compound concentration 10 uM
# [3] = 24 h, 1 µM, compound concentration 1 uM
# [4] = 24 h, 10 µM, compound concentration 10 uM
# [5] = 48 h, 1 µM, compound concentration 1 uM
# [6] = 48 h, 10 µM, compound concentration 10 uM
compound,measurement,setting,value
Cc1ccc(C(=O)Nc2cc(N3CCN(C)CC3)cc(C(F)(F)F)c2)cc1-n1cc(-c2cnn(C)c2C)nn1.Cl,Population Apoptotic (%),[1],57% and 65%
same,Population Fragmented Nuclei (%),[1],4% and 5%
same,Population Healthy Nuclei (%),[1],73% and 76%
same,Population Hoechst High Intensity Objects (%),[1],11% and 9%
same,Population Membrane Permeable-Phenotype (%),[1],5% and 4%
same,Population Mitochondria Different-Phenotype (%),[1],26% and 20%
same,Population Mitotic Cells (%),[1],42% and 35%
same,Population Normal (%),[1],88% and 90%
same,Population Pyknosed Nuclei (%),[1],22% and 17%
same,Population Tubulin-Different-Phenotype (%),[1],74% and 71%
same,Total Cell Count,[1],510 and 505
same,Population Apoptotic (%),[2],61% and 68%
same,Population Fragmented Nuclei (%),[2],2% and 3%
same,Population Healthy Nuclei (%),[2],81% and 82%
same,Population Hoechst High Intensity Objects (%),[2],4% and 5%
same,Population Membrane Permeable-Phenotype (%),[2],8% and 12%
same,Population Mitochondria Different-Phenotype (%),[2],25% and 17%
same,Population Mitotic Cells (%),[2],38% and 31%
same,Population Normal (%),[2],95% and 94%
same,Population Pyknosed Nuclei (%),[2],16% and 14%
same,Population Tubulin-Different-Phenotype (%),[2],88% and 86%
same,Total Cell Count,[2],680 and 697
same,Population Apoptotic (%),[3],70% and 51%
same,Population Fragmented Nuclei (%),[3],8% and 10%
same,Population Healthy Nuclei (%),[3],77% and 76%
same,Population Hoechst High Intensity Objects (%),[3],10%
same,Population Membrane Permeable-Phenotype (%),[3],3% and 2%
same,Population Mitochondria Different-Phenotype (%),[3],16% and 9%
same,Population Mitotic Cells (%),[3],29% and 48%
same,Population Normal (%),[3],89%
same,Population Pyknosed Nuclei (%),[3],14% and 12%
same,Population Tubulin-Different-Phenotype (%),[3],57% and 53%
same,Total Cell Count,[3],759 and 691
same,Population Apoptotic (%),[4],56% and 59%
same,Population Fragmented Nuclei (%),[4],2% and 4%
same,Population Healthy Nuclei (%),[4],83%
same,Population Hoechst High Intensity Objects (%),[4],6% and 9%
same,Population Membrane Permeable-Phenotype (%),[4],8% and 11%
same,Population Mitochondria Different-Phenotype (%),[4],25% and 22%
same,Population Mitotic Cells (%),[4],43% and 40%
same,Population Normal (%),[4],93% and 90%
same,Population Pyknosed Nuclei (%),[4],13% and 12%
same,Population Tubulin-Different-Phenotype (%),[4],88% and 85%
same,Total Cell Count,[4],748 and 730
same,Population Apoptotic (%),[5],35% and 32%
same,Population Fragmented Nuclei (%),[5],13% and 11%
same,Population Healthy Nuclei (%),[5],81% and 84%
same,Population Hoechst High Intensity Objects (%),[5],10%
same,Population Membrane Permeable-Phenotype (%),[5],9% and 6%
same,Population Mitochondria Different-Phenotype (%),[5],1%
same,Population Mitotic Cells (%),[5],64% and 67%
same,Population Normal (%),[5],89%
same,Population Pyknosed Nuclei (%),[5],5% and 4%
same,Population Tubulin-Different-Phenotype (%),[5],23% and 35%
same,Total Cell Count,[5],1722 and 1279
same,Population Apoptotic (%),[6],37% and 52%
same,Population Fragmented Nuclei (%),[6],8%
same,Population Healthy Nuclei (%),[6],83% and 86%
same,Population Hoechst High Intensity Objects (%),[6],5% and 8%
same,Population Membrane Permeable-Phenotype (%),[6],15% and 14%
same,Population Mitochondria Different-Phenotype (%),[6],8%
same,Population Mitotic Cells (%),[6],62% and 47%
same,Population Normal (%),[6],94% and 91%
same,Population Pyknosed Nuclei (%),[6],7% and 5%
same,Population Tubulin-Different-Phenotype (%),[6],79%
same,Total Cell Count,[6],1207 and 1093
C[C@@H](OC[C@@]1(c2ccccc2)CC[C@]2(CCC(=O)N2)CN1)c1cc(C(F)(F)F)cc(C(F)(F)F)c1 [ROLAPITANT],Population Apoptotic (%),[1],57% and 49%
same,Population Fragmented Nuclei (%),[1],6% and 4%
same,Population Healthy Nuclei (%),[1],72% and 81%
same,Population Hoechst High Intensity Objects (%),[1],7% and 8%
same,Population Membrane Permeable-Phenotype (%),[1],5% and 3%
same,Population Mitochondria Different-Phenotype (%),[1],25% and 28%
same,Population Mitotic Cells (%),[1],42% and 50%
same,Population Normal (%),[1],92% and 91%
same,Population Pyknosed Nuclei (%),[1],21% and 14%
same,Population Tubulin-Different-Phenotype (%),[1],66% and 80%
same,Total Cell Count,[1],453 and 616
same,Population Apoptotic (%),[2],56% and 70%
same,Population Fragmented Nuclei (%),[2],4%
same,Population Healthy Nuclei (%),[2],80% and 77%
same,Population Hoechst High Intensity Objects (%),[2],11% and 6%
same,Population Membrane Permeable-Phenotype (%),[2],4% and 2%
same,Population Mitochondria Different-Phenotype (%),[2],35% and 40%
same,Population Mitotic Cells (%),[2],44% and 29%
same,Population Normal (%),[2],88% and 93%
same,Population Pyknosed Nuclei (%),[2],15% and 17%
same,Population Tubulin-Different-Phenotype (%),[2],81% and 86%
same,Total Cell Count,[2],563 and 415
same,Population Apoptotic (%),[3],63% and 53%
same,Population Fragmented Nuclei (%),[3],8% and 6%
same,Population Healthy Nuclei (%),[3],75% and 80%
same,Population Hoechst High Intensity Objects (%),[3],6% and 9%
same,Population Membrane Permeable-Phenotype (%),[3],3% and 2%
same,Population Mitochondria Different-Phenotype (%),[3],12% and 13%
same,Population Mitotic Cells (%),[3],36% and 46%
same,Population Normal (%),[3],93% and 90%
same,Population Pyknosed Nuclei (%),[3],15% and 12%
same,Population Tubulin-Different-Phenotype (%),[3],51% and 61%
same,Total Cell Count,[3],631 and 823
same,Population Apoptotic (%),[4],61%
same,Population Fragmented Nuclei (%),[4],7%
same,Population Healthy Nuclei (%),[4],81% and 77%
same,Population Hoechst High Intensity Objects (%),[4],12% and 9%
same,Population Membrane Permeable-Phenotype (%),[4],3%
same,Population Mitochondria Different-Phenotype (%),[4],21% and 27%
same,Population Mitotic Cells (%),[4],38%
same,Population Normal (%),[4],87% and 90%
same,Population Pyknosed Nuclei (%),[4],11% and 15%
same,Population Tubulin-Different-Phenotype (%),[4],70% and 69%
same,Total Cell Count,[4],730 and 604
same,Population Apoptotic (%),[5],35% and 28%
same,Population Fragmented Nuclei (%),[5],12% and 11%
same,Population Healthy Nuclei (%),[5],82% and 83%
same,Population Hoechst High Intensity Objects (%),[5],8% and 11%
same,Population Membrane Permeable-Phenotype (%),[5],5% and 3%
same,Population Mitochondria Different-Phenotype (%),[5],1% and 2%
same,Population Mitotic Cells (%),[5],64% and 71%
same,Population Normal (%),[5],91% and 88%
same,Population Pyknosed Nuclei (%),[5],4% and 5%
same,Population Tubulin-Different-Phenotype (%),[5],23% and 39%
same,Total Cell Count,[5],1671
same,Population Apoptotic (%),[6],50% and 48%
same,Population Fragmented Nuclei (%),[6],11% and 8%
same,Population Healthy Nuclei (%),[6],83% and 84%
same,Population Hoechst High Intensity Objects (%),[6],9%
same,Population Membrane Permeable-Phenotype (%),[6],6% and 3%
same,Population Mitochondria Different-Phenotype (%),[6],4% and 11%
same,Population Mitotic Cells (%),[6],49% and 51%
same,Population Normal (%),[6],90%
same,Population Pyknosed Nuclei (%),[6],5% and 7%
same,Population Tubulin-Different-Phenotype (%),[6],53% and 48%
same,Total Cell Count,[6],1126 and 904
